Assay results pooled from the literature.
Each line is one published result; the experiments were not run side by side.
Target: Dual specificity tyrosine-phosphorylation-regulated kinase 2 (DYRK2, Homo sapiens, UniProt Q92630)
Technique: competition with immobilised ligand
One construct used (Q92630 1-601): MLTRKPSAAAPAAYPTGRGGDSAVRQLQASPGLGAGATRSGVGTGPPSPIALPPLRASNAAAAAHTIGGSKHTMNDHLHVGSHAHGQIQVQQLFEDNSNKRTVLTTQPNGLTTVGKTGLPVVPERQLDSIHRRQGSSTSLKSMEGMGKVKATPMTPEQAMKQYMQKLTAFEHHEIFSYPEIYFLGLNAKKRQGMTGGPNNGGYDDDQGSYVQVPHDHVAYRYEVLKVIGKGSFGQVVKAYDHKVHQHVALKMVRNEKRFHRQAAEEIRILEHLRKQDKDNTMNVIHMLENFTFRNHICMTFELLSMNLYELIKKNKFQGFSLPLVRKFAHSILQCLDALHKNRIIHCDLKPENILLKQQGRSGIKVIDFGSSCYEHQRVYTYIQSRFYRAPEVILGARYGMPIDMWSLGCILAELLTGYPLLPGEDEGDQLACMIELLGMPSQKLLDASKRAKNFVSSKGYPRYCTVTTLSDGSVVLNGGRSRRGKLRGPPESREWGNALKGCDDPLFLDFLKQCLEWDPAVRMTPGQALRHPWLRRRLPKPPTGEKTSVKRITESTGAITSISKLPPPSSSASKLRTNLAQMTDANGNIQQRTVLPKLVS

With O=C(c1ccc(Nc2nccc(-c3cc4ccccc4s3)n2)cc1)N1CCC(N2CCCC2)CC1 the remaining binding was 3.9% (binding; 1 µM).
For FC(F)(F)Oc1cccc(-c2cnc3ccc(-c4ccncc4)nn23)c1, the remaining binding was 5% (cell-free assay; 5 µM).
With CO[C@@H](C)c1c(Nc2ccc([C@H](N(C)C(=O)C3CCS(=O)(=O)CC3)C(F)(F)F)cc2)cnc2cc(Cl)nn12 the remaining binding was 89% (cell-free assay; 1 µM).
The remaining binding of CN(CCCC(F)(F)F)c1nccc(-c2cnn3ncccc23)n1 is reported as 77% (binding; 1 µM).
For Nc1ncc2c(n1)-c1c([nH]c3ccc(C#CC4CC4)cc13)CCCC2, the remaining binding was 100% (binding; 1 µM).
With O=C(NCCCN1CCOCC1)c1ccc(Nc2ncc(Cl)c(-c3ccc(Cl)s3)n2)cc1 the remaining binding was 2.9% (binding; 1 µM).
For COc1cc(-c2cn(C3CCc4ccccc4N(CC(F)(F)F)C3=O)nn2)ccc1-n1ccc(C)n1 (centres unmarked), the remaining binding was 94% (cell-free assay; 1 µM).
With c1cncc(-c2cccc(Nc3nccc(NC4CCCCC4)n3)c2)c1 the remaining binding was 78% (binding; 10 µM).
The remaining binding of COc1cnc(Nc2cccc(S(N)(=O)=O)c2)nc1N1CCN(c2ccccc2)CC1 is reported as 70% (binding; 1 µM).
O=C(c1ccc(Nc2ncc(Cl)c(-c3ccc(Cl)s3)n2)cc1)N1CCC(N2CCCC2)CC1 has a remaining binding of 3.8% (binding; 1 µM).
C[C@@]1(Cc2ccc(C#N)cc2)C(=O)N(c2cc(Cl)cc(Cl)c2)c2ncc(C(=O)NC3(c4nc(C5CCC5)no4)CC3)n21 has a remaining binding of 93% (cell-free assay; 1 µM).
For C=CC(=O)N1CCC(C(=O)NCC(=O)N2CCN(c3nc(-c4cnc(N)nc4C(F)F)nc(N4CCOCC4)n3)CC2)CC1, the remaining binding was 80% (binding; 1 µM).
CN(C(=O)c1ccccc1)c1cc(N(C)c2ccc3c(c2)CCc2ccc(C(=O)NCCN4CCOCC4)cc2C3=O)ccc1F has a remaining binding of 82% (cell-free assay; 1 µM).
The remaining binding of O=C(NCC1CCOCC1)c1n[nH]cc1NC(=O)c1c(F)cccc1F is reported as 8.3% (binding; 1 µM).
